According to ChEMBL document CHEMBL3875170, “2-Methyl-4/5-nitroimidazole derivatives potentiated against sexually transmitted Trichomonas: Design, synthesis, biology and 3D-QSAR study” (Eur J Med Chem, 2016):
In brackets after ≈: the same amount, converted by molar mass.

Key:
Trichomonas vaginalis [1] = experiment: Antiparasitic activity against metronidazole sensitive Trichomonas vaginalis ATCC 33592 after 48 hrs by trypan blue exclusion assay; type: functional; settings: ATCC 33592, 48 h
[2] = Selectivity index, ratio of IC50 for human HeLa cells to MIC for metronidazole resistant Trichomonas vaginalis ATCC 50143; type: toxicity, cell-based; settings: read-out: Selectivity Index
Summary of the method: (§1)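 SI is HeLa IC50 divided by parasite MIC. HeLa cells seeded at 2 × 10⁴/well in triplicate in DMEM with 10% FCS, 24 h at 37 °C in 5% CO2. Medium then replaced with compound dilutions (0.05% DMSO controls) for 24 h. Viability by MTT read at OD540; IC50 is the concentration killing 50% of cells. MIC from 48 h trypan blue parasite killing in TYM.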

[3] = Cytotoxicity against human HeLa cells after 24 hrs by MTT assay; type: toxicity, cell-based
Summary of the method: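 HeLa cells seeded at 2 × 10⁴ per well in DMEM with 10% FCS, in triplicate, and held 24 h at 37 °C in 5% CO₂. Exposed to compound dilutions for 24 h; controls received 0.05% DMSO. MTT in PBS pH 7.4 added, formazan dissolved in DMSO, OD540 read. IC50 taken as the concentration killing 50% of cells.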

Trichomonas vaginalis [4] = experiment: Antiparasitic activity against metronidazole resistant Trichomonas vaginalis ATCC 50143 after 48 hrs by trypan blue exclusion assay; type: functional; settings: ATCC 50143, 48 h
Summary of the method: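 T. vaginalis trophozoites ([…]), log phase, grown in TYM with 10% FCS, vitamin mix and penicillin/streptomycin at 37 °C. Test agents from DMSO stocks serially diluted in TYM; DMSO/TYM vehicle controls. Anaerobic incubation at 37 °C with microscopic viability checks from 3 to 48 h by trypan blue exclusion. MIC is the lowest concentration killing all cells by 48 h. Repeated three times.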

[5] = Selectivity index, ratio of IC50 for human HeLa cells to MIC for metronidazole sensitive Trichomonas vaginalis ATCC 33592; type: toxicity, cell-based; settings: read-out: Selectivity Index; summary of the method: as §1
Trichomonas vaginalis [6] = experiment: Potency index, ratio of metronidazole MIC to compound MIC for metronidazole resistant Trichomonas vaginalis ATCC 50143; type: functional

SMILES | MIC (Trichomonas vaginalis [1]) | selectivity ratio [2] | IC50 at 24 h [3] | MIC (Trichomonas vaginalis [4]) | selectivity ratio [5] | Ratio (Trichomonas vaginalis [6])
CCN(C)C(=S)SCC(O)Cn1c([N+](=O)[O-])cnc1C (stereo unspecified) | 24.6 µM (≈ 7.82 µg/mL) | 10 | 4.15 mM | 393 µM (≈ 125 µg/mL) | 169 | 
Cc1ncc([N+](=O)[O-])n1CC(O)CSC(=S)N1CCCCCC1 (racemic) | 34.9 µM (≈ 12.5 µg/mL) | 6 | 0.411 mM | 69.8 µM (≈ 25 µg/mL) | 11 | 2.5 - 12.6
CCOC(=O)N1CCN(CC(O)Cn2c([N+](=O)[O-])cnc2C)CC1 (racemic) | 22.9 µM (≈ 7.82 µg/mL) | 40 | 3.67 mM | 91.6 µM (≈ 31.3 µg/mL) | 160 | <=12.7
CCN1CCN(CC(O)Cn2cc([N+](=O)[O-])nc2C)CC1 (racemic) | 337 µM (≈ 100 µg/mL) |  | > 5 mM |  | > 14 | 
Cc1ncc([N+](=O)[O-])n1CC(O)CN1CCN(c2ccccc2)CC1 (racemic) | 22.6 µM (≈ 7.82 µg/mL) | > 27 | > 5 mM | 181 µM (≈ 62.6 µg/mL) | > 220 | <=12.7
Cc1ncc([N+](=O)[O-])n1CC(O)CN1CCCCC1C (racemic) | 55.4 µM (≈ 15.6 µg/mL) | > 11 | > 5 mM | 443 µM (≈ 125 µg/mL) | > 90 | 
COc1ccccc1N1CCN(C(=S)SCC(O)Cn2c([N+](=O)[O-])cnc2C)CC1 (racemic) | 27.7 µM (≈ 12.5 µg/mL) | > 90 | > 5 mM | 55.4 µM (≈ 25 µg/mL) | > 185 | <=12.7
Cc1ncc([N+](=O)[O-])n1CC(O)CN1CCN(c2ccccc2F)CC1 (racemic) | 43 µM (≈ 15.6 µg/mL) | > 14 | > 5 mM | 344 µM (≈ 125 µg/mL) | > 116 | <=12.7
COc1ccccc1N1CCN(C(=S)SCC(O)Cn2cc([N+](=O)[O-])nc2C)CC1 (racemic) | 222 µM (≈ 100 µg/mL) | > 4 | > 5 mM | 1110 µM (≈ 501 µg/mL) | > 22 | 
Cc1nc([N+](=O)[O-])cn1CC(O)CSC(=S)N1CCN(C(=O)OC(C)(C)C)CC1 (racemic) | 28.1 µM (≈ 12.5 µg/mL) | > 9 | > 5 mM | 562 µM (≈ 250 µg/mL) | > 178 | 
CCOC(=O)N1CCN(C(=S)SCC(O)Cn2cc([N+](=O)[O-])nc2C)CC1 (racemic) | 120 µM (≈ 50.1 µg/mL) | 4 | 2.36 mM | 600 µM (≈ 250 µg/mL) | 19 | 
Cc1nc([N+](=O)[O-])cn1CC(O)CSC(=S)N1CCN(c2cccc(Cl)c2)CC1 (racemic) | 54.9 µM (≈ 25.1 µg/mL) | 3 | 1.74 mM | 549 µM (≈ 251 µg/mL) | 31 | 
Cc1nc([N+](=O)[O-])cn1CC(O)CSC(=S)N1CCCC(C)C1 (racemic) | 34.9 µM (≈ 12.5 µg/mL) | 2 | 2.7 mM | 1400 µM (≈ 501 µg/mL) | 105 | 
Cc1ncc([N+](=O)[O-])n1CC(O)CSC(=S)N1CCOCC1 (racemic) | 36.1 µM (≈ 12.5 µg/mL) | 31 | 4.52 mM | 144 µM (≈ 50.1 µg/mL) | 125 | 2.5 - 12.6
COc1ccccc1N1CCN(CC(O)Cn2c([N+](=O)[O-])cnc2C)CC1 (racemic) | 33.3 µM (≈ 12.5 µg/mL) | 33 | 4.39 mM | 133 µM (≈ 50.1 µg/mL) | 131 | <=12.7
Cc1ncc([N+](=O)[O-])n1CC(O)CSC(=S)N1CCCC1 (racemic) | 37.9 µM (≈ 12.5 µg/mL) | 9 | 1.34 mM | 152 µM (≈ 50.1 µg/mL) | 35 | 2.5 - 12.6
Cc1nc([N+](=O)[O-])cn1CC(O)CN1CCN(c2cccc(Cl)c2Cl)CC1 (racemic) | 121 µM (≈ 50 µg/mL) | 3 | 3.62 mM | 1210 µM (≈ 500 µg/mL) | 30 | 
Cc1ncc([N+](=O)[O-])n1CC(O)CSC(=S)N1CCN(c2ccccn2)CC1 (racemic) | 29.6 µM (≈ 12.5 µg/mL) | 20 | 2.97 mM | 148 µM (≈ 62.6 µg/mL) | 100 | <=12.7
Cc1ncc([N+](=O)[O-])n1CC(O)CSC(=S)N1CCCCC1 (racemic) | 72.7 µM (≈ 25 µg/mL) | 9 | 1.4 mM | 145 µM (≈ 50.1 µg/mL) | 19 | 2.5 - 12.6
Cc1nc([N+](=O)[O-])cn1CC(O)CSC(=S)N1CCN(c2cccc(Cl)c2Cl)CC1 (racemic) | 25.5 µM (≈ 12.5 µg/mL) | 2 | 0.724 mM | 510 µM (≈ 250 µg/mL) | 30 | 
CCN1CCN(C(=S)SCC(O)Cn2c([N+](=O)[O-])cnc2C)CC1 (racemic) | 20.9 µM (≈ 7.82 µg/mL) | > 60 | > 5 mM | 83.8 µM (≈ 31.3 µg/mL) | > 250 | <=12.7
CCCCN1CCN(C(=S)SCC(O)Cn2cc([N+](=O)[O-])nc2C)CC1 (racemic) | 125 µM (≈ 50.1 µg/mL) |  | 4.33 mM |  | 34 | 
Cc1nc([N+](=O)[O-])cn1CC(O)CN1CCN(c2ccccn2)CC1 (racemic) | 144 µM (≈ 50.1 µg/mL) | > 3 | > 5 mM | 1450 µM (≈ 501 µg/mL) | > 34 | 
Cc1ncc([N+](=O)[O-])n1CC(O)CSC(=S)N(C)C (racemic) | 20.6 µM (≈ 6.26 µg/mL) | > 61 | > 5 mM | 82.2 µM (≈ 25 µg/mL) | > 243 | <=12.7
Cc1ncc([N+](=O)[O-])n1CC(O)CSC(=S)N1CCN(c2ncccn2)CC1 (racemic) | 29.6 µM (≈ 12.5 µg/mL) | 69 | 2.04 mM | 29.6 µM (≈ 12.5 µg/mL) | 69 | 12.3
Cc1ncc([N+](=O)[O-])n1CC(O)CN1CCN(c2ncccn2)CC1 (racemic) | 22.5 µM (≈ 7.82 µg/mL) | 43 | 3.93 mM | 90 µM (≈ 31.3 µg/mL) | 174 | <=12.7
CCN1CCN(C(=S)SCC(O)Cn2cc([N+](=O)[O-])nc2C)CC1 (racemic) | 134 µM (≈ 50.1 µg/mL) | > 3 | > 5 mM | 1340 µM (≈ 501 µg/mL) | > 37 | 
CCN(CC)C(=S)SCC(O)Cn1c([N+](=O)[O-])cnc1C (racemic) | 37.6 µM (≈ 12.5 µg/mL) | 32 | 2.46 mM | 75.3 µM (≈ 25 µg/mL) | 65 | <=12.7
Cc1nc([N+](=O)[O-])cn1CC(O)Cn1cncn1 (racemic) | 99.2 µM (≈ 25 µg/mL) | > 5 | > 5 mM | 992 µM (≈ 250 µg/mL) | > 50 | 
